Assay results from ChEMBL document CHEMBL1137418, “Neurosteroid analogues. 11. Alternative ring system scaffolds: gamma-aminobutyric acid receptor modulation and anesthetic actions of benz[f]indenes” (J Med Chem, 2006).
The source made the active and inactive calls. The rule behind the calls is not given here.

Tests used:
[1] = species: Xenopus laevis; test: Loss of swimming reflex in Xenopus laevis tadpole; format: functional
Summary of the method: (§1)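 Xenopus tadpoles were scored for loss of righting response and, separately, loss of swimming response. N = 10 animals were tested at each of five or more concentrations, and error is given as SEM.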

[2] = biological target: T1, GABA-A receptor; alpha-1/beta-2/gamma-2 (Rattus norvegicus) (UniProt P18508+P62813+P63138); test: Activity at rat GABA-Aalpha1 receptor plus beta-2-gamma-2L expressed in Xenopus laevis oocyte assessed as ratio of current evoked by compound alone in absence of GABA to current evoked by 2 uM GABA at 10 uM
[3] = species: Xenopus laevis; test: Loss of righting reflex in Xenopus laevis tadpole; format: functional; summary of the method: as §1
[4] = biological target: T1, GABA-A receptor; alpha-1/beta-2/gamma-2 (Rattus norvegicus); test: Activity at rat GABA-Aalpha1 receptor plus beta2gamma2L expressed in Xenopus laevis oocyte assessed as ratio of GABA-mediated current in presence to absence of compound at 1 uM; format: functional
[5] = biological target: T1, GABA-A receptor; alpha-1/beta-2/gamma-2 (Rattus norvegicus); test: Activity at rat GABA-Aalpha1 receptor plus beta-2-gamma-2L expressed in Xenopus laevis oocyte assessed as ratio of GABA-mediated current in presence to absence of compound at 0.1 uM; format: functional
[6] = biological target: T1, GABA-A receptor; alpha-1/beta-2/gamma-2 (Rattus norvegicus); test: Activity at rat GABA-Aalpha1 receptor plus beta-2-gamma-2L expressed in Xenopus laevis oocyte assessed as ratio of GABA-mediated current in presence to absence of compound at 10 uM; format: functional
[7] = biological target: GABA-A receptor; anion channel; test: Displacement of [35S]TBPS from GABA-A receptor in rat brain membrane; format: cell membranes
Summary of the method: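 Rat brain membranes were used to measure noncompetitive displacement of [35S]-TBPS from the picrotoxin site of GABAA receptors. Hill slopes were also derived. Results come from duplicate experiments run in triplicate, with error as SEM.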

[8] = species: Xenopus laevis; test: Loss of swimming reflex in Xenopus laevis tadpole at 10 uM; format: functional, organism-based
[9] = species: Xenopus laevis; test: Loss of righting reflex in Xenopus laevis tadpole at 10 uM; format: functional, organism-based

| SMILES | ED50 [1] | Ratio [2] | ED50 [3] | Ratio [4] | Ratio [5] | Ratio [6] | IC50 [7] | Activity [8] | Activity [9] |
| --- | --- | --- | --- | --- | --- | --- | --- | --- | --- |
| C[C@]12CC[C@@H](O)C[C@H]1CC[C@@H]1[C@@H]2CC[C@]2(C)[C@@H](C#N)CC[C@@H]12 | 0.36 µM | 0.09 | 0.08 µM | 10.4 | 2.02 | 20.6 | 0.072 µM |  |  |
| CC(=O)[C@H]1CC[C@H]2[C@@H]3CC[C@@H](CCO)C[C@H]3CC[C@]12C | 3.15 µM | 0.14 | 1.09 µM | 0.96 | 0.91 | 3.63 | 1.17 µM |  |  |
| C[C@]12CC[C@@H]3C[C@H](CCO)CC[C@H]3[C@@H]1CCC2=O |  | 0.03 | 16.4 µM | 1.03 | 0.99 | 1.05 | 4.17 µM | inactive |  |
| C[C@]12CC[C@@H]3C[C@@H](CCO)CC[C@H]3[C@@H]1CC[C@@H]2C#N | 1.73 µM | 0.01 | 0.14 µM | 3.65 | 1.45 | 7.42 | 0.13 µM |  |  |
| C[C@]12CC[C@@H]3C[C@@H](CCO)CC[C@H]3[C@@H]1CCC2=O |  | -0.16 | 8.1 µM | 1.22 | 0.95 | 2.11 | 5.42 µM | inactive |  |
| C[C@]12CC[C@@H]3C[C@H](CCO)CC[C@H]3[C@@H]1CC[C@@H]2C#N | 5.5 µM | 0.54 | 0.79 µM | 2.33 | 1.29 | 12.2 | 0.58 µM |  |  |
| CC(=O)[C@H]1CC[C@H]2[C@@H]3CC[C@H](CCO)C[C@H]3CC[C@]12C | 2.84 µM | 0.13 | 1.04 µM | 3.79 | 1.27 | 9.35 | 0.13 µM |  |  |
| C[C@]12CC[C@@H](O)C[C@@H]1CC[C@@H]1[C@@H]2CC[C@]2(C)[C@@H](C#N)CC[C@@H]12 | 0.71 µM | 0.66 | 0.07 µM | 5.65 | 1.44 | 8.28 | 0.05 µM |  |  |
| CC(=O)[C@H]1CC[C@H]2CC3C[C@H](CCO)CC[C@@H]3C[C@@]21C (single isomer, unassigned) |  |  | >10 µM |  |  |  |  | inactive |  |
| CC(=O)[C@H]1CC[C@H]2CC3C[C@@H](CCO)CC[C@@H]3C[C@@]21C (single isomer, unassigned) | 17.3 µM |  | 6.63 µM |  |  |  | 2.05 µM |  |  |
| C[C@]12C[C@H]3CC[C@H](CCO)CC3C[C@@H]1CCC2=O (single isomer, unassigned; 1a) [listing 1 of 2 here] |  |  | 4.01 µM |  |  |  | 5.01 µM |  |  |
| C[C@]12C[C@H]3CC[C@H](CCO)CC3C[C@@H]1CCC2=O (single isomer, unassigned; 1a) [listing 2 of 2 here] |  | -0.02 |  | 1 | 1 | 2.42 |  | inactive |  |
| C[C@]12C[C@H]3CC[C@@H](CCO)CC3C[C@@H]1CCC2=O (single isomer, unassigned; 1b) [listing 1 of 2 here] |  |  |  |  |  |  | 3.92 µM |  |  |
| C[C@]12C[C@H]3CC[C@@H](CCO)CC3C[C@@H]1CCC2=O (single isomer, unassigned; 1b) [listing 2 of 2 here] |  | -0.02 |  | 1.08 | 0.9 | 3.54 |  | inactive | inactive |
| C[C@]12C[C@H]3CC[C@@H](CCO)CC3C[C@@H]1CCC2=O (single isomer, unassigned; 1c) [listing 1 of 2 here] |  |  |  |  |  |  | > 30 µM |  |  |
| C[C@]12C[C@H]3CC[C@@H](CCO)CC3C[C@@H]1CCC2=O (single isomer, unassigned; 1c) [listing 2 of 2 here] |  | -0.01 |  | 0.9 | 0.93 | 1.02 |  | inactive | inactive |
| C[C@]12C[C@H]3CC[C@H](CCO)CC3C[C@@H]1CCC2=O (single isomer, unassigned; 1d) [listing 1 of 2 here] |  |  | 10 µM |  |  |  | > 10 µM |  |  |
| C[C@]12C[C@H]3CC[C@H](CCO)CC3C[C@@H]1CCC2=O (single isomer, unassigned; 1d) [listing 2 of 2 here] |  | -0.05 |  | 1.04 | 1.02 | 1.21 |  | inactive |  |
| C[C@]12C[C@H]3CC[C@H](CCO)CC3C[C@@H]1CC[C@@H]2C#N (single isomer, unassigned; 2a) [listing 1 of 2 here] | 17.3 µM |  | 4.78 µM |  |  |  | 1.22 µM |  |  |
| C[C@]12C[C@H]3CC[C@H](CCO)CC3C[C@@H]1CC[C@@H]2C#N (single isomer, unassigned; 2a) [listing 2 of 2 here] |  | 0 |  | 1.29 | 1.02 | 3.9 |  |  |  |
| C[C@]12C[C@H]3CC[C@@H](CCO)CC3C[C@@H]1CC[C@@H]2C#N (single isomer, unassigned; 2b) [listing 1 of 2 here] | 5.48 µM |  | 2.88 µM |  |  |  | 0.52 µM |  |  |
| C[C@]12C[C@H]3CC[C@@H](CCO)CC3C[C@@H]1CC[C@@H]2C#N (single isomer, unassigned; 2b) [listing 2 of 2 here] |  | 0.01 |  | 2.11 | 1.02 | 7.21 |  |  |  |
| C[C@]12C[C@H]3CC[C@@H](CCO)CC3C[C@@H]1CC[C@@H]2C#N (single isomer, unassigned; 2c) [listing 1 of 2 here] |  |  | 3 µM |  |  |  | 1.98 µM |  |  |
| C[C@]12C[C@H]3CC[C@@H](CCO)CC3C[C@@H]1CC[C@@H]2C#N (single isomer, unassigned; 2c) [listing 2 of 2 here] |  | -0.01 |  | 1.14 | 1.01 | 3.23 |  | inactive |  |
| C[C@]12C[C@H]3CC[C@H](CCO)CC3C[C@@H]1CC[C@@H]2C#N (single isomer, unassigned; 2d) [listing 1 of 2 here] | 17.3 µM |  | 5.12 µM |  |  |  | 1.9 µM |  |  |
| C[C@]12C[C@H]3CC[C@H](CCO)CC3C[C@@H]1CC[C@@H]2C#N (single isomer, unassigned; 2d) [listing 2 of 2 here] |  | 0.01 |  | 1.03 | 0.98 | 2.17 |  |  |  |
| C[C@]12CC[C@@H](O)C[C@@H]1CC[C@@H]1[C@@H]2CC[C@]2(C)C(=O)CC[C@@H]12 [ANDROSTERONE] |  | 0.02 | 3.38 µM | 1.41 | 0.97 | 5.44 | 0.41 µM | inactive |  |
| CC(=O)[C@H]1CC[C@H]2[C@@H]3CC[C@H]4C[C@H](O)CC[C@]4(C)[C@H]3CC[C@]12C [BREXANOLONE] | 5.5 µM | 0.37 | 0.42 µM | 3.89 | 1.26 | 9.65 |  |  |  |
| CC(=O)[C@H]1CC[C@H]2[C@@H]3CC[C@@H]4C[C@H](O)CC[C@]4(C)[C@H]3CC[C@]12C [ELTANOLONE] | 0.3 µM | 0.06 | 0.06 µM | 2.82 | 1.2 | 9.77 |  |  |  |
| C[C@]12CC[C@@H](O)C[C@H]1CC[C@@H]1[C@@H]2CC[C@]2(C)C(=O)CC[C@@H]12 [ETIOCHOLANOLONE] |  | 0 | >10 µM | 0.87 | 0.89 | 1.39 | 4.14 µM | inactive |  |
